Screening data deposited in PubChem BioAssay by several laboratories.
Many of the other results were omitted from the sample, so hits are more common in it than they were.
T cruzi inh: inhibitors of intracellular T. cruzi growth, primary screen, luminescence, NIH3T3 host cells; T. cruzi beta-gal in NIH3T3, 90 h; inhibition, % (test concentration not listed); actives 1.4% (n = 300,000);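 active = mean inhibition across valid replicates above about 55%, limit read from the data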;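 note: signal also drops with host cell toxicity which is not excluded here; higher percent means less beta-gal luminescence so fewer parasites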
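System: NIH/3T3 fibroblasts plus reporter T. cruzi. Medium: DMEM plus 2% FBS. Probe or stimulus: 5000 reporter trypomastigotes per well. Compound: single 50 nL compound addition per well in DMSO. Incubation: co-culture of at least 90 h after 3 h attachment. Detection: GalScreen β-gal luminescence, detergent lysis, 60 min. Evaluation: parasite load inhibition, %.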
Hep lipid drop: inhibitors of hepatocyte lipid droplet formation, primary screen, imaging, high-throughput imaging, BODIPY stain. AML12 mouse hepatocytes, oleate lipid droplets. inhibition, % at 6.5 µM. actives 0.4% (n = 240,000);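 active = lipid droplet intensity inhibited by at least 50%, with more than 500 cells counted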
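material = mouse AML12 hepatocyte cell line, fixed after treatment | also added = 100 µM oleic acid challenge | doses = compound at 6.5 µM only | schedule = overnight exposure | technique = Image-based BODIPY and DAPI two-channel analysis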
MPTP block: mitochondrial permeability transition pore inhibitors, primary screen, biochemical, isolated mouse mitochondria, absorbance | Ca2+ swelling absorbance, 30 min | inhibition, % at 10 µM | actives 1.4% (n = 360,000);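 active = inhibition of 50% or more, scaled per plate between neutral and stimulator controls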
DTT redox prof: compounds producing H2O2 with reducing agent – biochemical, NIH compound library profiling, artefact control for MLSCN library redox annotation, primary screen; DTT-dependent redox cycling H2O2, phenol red/HRP absorbance; 100% = 100 µM peroxide control, 0% = buffer; activation, % at 10 µM; actives 0.03% (n = 200,000); AID 878, 2007;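 active = activation of at least 50% relative to the plate's high and low controls in the primary single-dose screen; inactive = activation below 50%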;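 note: compound incubated with DTT at 0.8 mM final as the reducing agent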
Lmaj promast: Leishmania major promastigote growth inhibition, primary screen | Leishmania major promastigotes, resazurin fluorescence viability | inhibition, % at 10 µM | actives 9% (n = 200,000) | AID 1063, 2008; in the data active = inhibition above about 50%;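 note: promastigotes grown with compound for 44 hours at 28 °C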
A number is an active result; n = inactive; u = inconclusive; x = no result given.

SMILES	T cruzi inh	Hep lipid drop	MPTP block	DTT redox prof	Lmaj promast
Cc1cccc(C)c1NC(=O)C(NC=O)c1ccc(Cl)cc1 (configuration not stated)	n	n	n	n	n
CCCOC(=O)c1ccc(Cl)c(NC(=O)c2cccnc2)c1	n	n	x	n	n
COc1ccc(N2CS(=O)CC2=O)cc1 (configuration not stated)	n	n	n	n	n
CN(CCOCCOc1ccc(Cl)cc1Br)Cc1ccccc1	n	n	n	n	87
Cc1ccccc1C(=O)OC1CCN(C)CC1	59	x	n	x	x
NC(=O)CSc1ncc(-c2ccc([N+](=O)[O-])cc2)[nH]1	n	n	n	n	n
O=C(CC(Sc1ccc(Br)cc1)C(=O)O)c1ccc(Br)cc1 (configuration not stated)	55	x	x	x	x
CCC(=O)N1CCc2cc(S(=O)(=O)CCC(=O)Nc3cccc(C)n3)ccc21	n	n	n	n	56
O=C(C1=C(O)/C(=C/c2ccc(O)cc2)CCC1)C(F)(F)F	x	n	n	n	56
CC(=O)c1cccc(CN2CCN(Cc3ccccc3)C(CCO)C2)c1 (configuration not stated)	n	n	n	n	n
CCC1CCCCN1CCCNC(=O)CNC(=O)c1nn(-c2ccc(OC)c(Cl)c2)c(=O)c2ccccc12 (configuration not stated)	n	n	n	x	x
CN1C/C(=C/c2cccnc2)C(=O)/C(=C/c2cccnc2)C1	x	n	n	n	100
Clc1cccc(COn2c(-c3ccc(Cl)cc3Cl)nc3ncccc32)c1	n	n	n	n	100
CCOc1cc(CNC(C)C)c(Cl)cc1OCC(=O)NCCc1ccccc1	n	n	n	n	99
CN(C)c1ccc(/C=[N+](\[O-])C2N(c3ccccc3)C(=S)SC2(C)C)cc1 (configuration not stated)	n	n	n	n	n
Cc1ccccc1OCC(=O)N1CCCc2ccccc21	n	n	n	n	53.1
O=C1c2ccccc2C(=Cc2cccnc2)c2ccccc21	x	x	n	x	x
O=C1CC[C@@H]2C[C@@]3(C[C@@H]4CCN1[C@H]24)Nc1cc([N+](=O)[O-])ccc1NC3=NCc1ccccc1	x	x	n	x	x
CCN(C[C@H]1N[C@@](CC)(C(=O)OC)[C@H]2C(=O)N(Cc3ccccc3)C(=O)[C@@H]12)S(=O)(=O)c1ccc(OC(F)(F)F)cc1	x	x	n	x	x
CC1CN(c2ccc(C(F)(F)F)cc2[N+](=O)[O-])CCN1S(C)(=O)=O (configuration not stated)	n	u	n	n	76.5
COc1ccc(-c2c(C(F)(F)F)oc3c(CN4CCN(C)CC4)c(O)ccc3c2=O)cc1	n	n	n	n	100
O=[N+]([O-])c1cc(C(F)(F)F)ccc1N1CCCNCC1	n	n	n	n	78.7
Oc1c(C(Nc2nc3ccccc3s2)c2ccco2)ccc2cccnc12 (configuration not stated)	u	x	n	n	100
CC(C)C(=O)N1CCC(CN=Cc2c(O)n(C3CCCCC3)c(=O)n(C3CCCCC3)c2=O)CC1	x	x	n	n	100
C[C@H](NC(=O)C1CCN(C(=O)[C@H](Cc2ccccc2)NC(=O)OC(C)(C)C)CC1)C(=O)O	n	n	n	x	x
SMILES	T cruzi inh	Hep lipid drop	MPTP block	DTT redox prof	Lmaj promast
COc1ccc(-c2nc(-c3ccc(NC(=O)c4ccncc4)cc3)no2)cc1OC	n	n	n	n	n
N#C/C(=C/c1ccccc1)C(=O)NCc1ccccc1	n	n	n	n	n
Cc1ccc(C(=O)C(c2ccccc2)N2Cc3ccccc3C2=N)cc1 (configuration not stated)	n	n	n	n	99
OCCn1c(-c2ccc(F)cc2)csc1=Nc1ccccc1	n	n	n	n	n
COc1ccc(C(=O)NCS(=O)(=O)c2ccc(C)cc2)cc1	n	x	n	n	n
COc1ccc(Br)cc1S(=O)(=O)NCCN1CCOCC1	n	x	n	n	n
CC(=O)c1sc(N/N=C2\CC3CCC2(C)C3(C)C)nc1C (configuration not stated)	n	n	n	n	83
Oc1[nH]c2ccccc2c1C1=NCCCCC1	n	n	n	n	n
c1ccc(CNc2ncn[nH]2)cc1	x	x	n	x	x
COc1ccc(CNC(=O)C(c2ccc(C)o2)N(Cc2cccs2)C(=O)Cc2cccs2)cc1 (configuration not stated)	n	n	n	n	87
COc1ccc(Cl)cc1C(=O)N(Cc1nc(-c2cccc(C)c2)no1)C(C)C	n	x	n	n	85
CCOc1ccc(C(c2c(NC(=O)c3ccccc3)sc(C)c2C)N2CCN(C)CC2)cc1 (configuration not stated)	n	n	n	n	52
Cc1ccc([N+](=O)[O-])c2cccnc12	n	x	n	n	n
CCc1ccc(C(C)NC(=O)C2(C)CC2(Br)Br)cc1 (configuration not stated)	n	n	n	n	54
COc1ccc(-c2csc(NC(=O)CSc3nc(C)cs3)n2)cc1	n	x	n	n	n
O=C(N/N=C\C=C\c1ccc([N+](=O)[O-])o1)c1cccs1	78	n	n	x	x
c1ccc(C2Oc3ccccc3C3CC(c4cccs4)=NN32)cc1 (configuration not stated)	n	n	n	n	n
CCN(Cc1ccccc1)S(=O)(=O)c1ccc(C(=O)Nc2nnc(C)o2)cc1	n	n	n	x	x
N#Cc1nc(-c2ccccc2)oc1NCCN1CCCCC1	n	n	n	n	87
Cc1nc(NCCN2CCOCC2)c2oc3ccccc3c2n1	n	x	n	n	n
Cc1onc(-c2ccccc2Cl)c1C(=O)O/N=C(\N)c1ccc([N+](=O)[O-])o1	n	n	n	x	x
CC(C)C(c1nnnn1Cc1ccccc1)N1CCN(Cc2ccco2)CC1 (configuration not stated)	n	x	n	n	n
Cc1cc(NCc2ccccc2)nc2ccccc12	n	n	n	n	53
CCOC(=O)C1CCN(C/C=C/c2ccccc2OC)CC1	n	n	n	n	78
COC(=O)N/N=C/c1ccc(-c2cccc(Cl)c2)o1	n	n	n	n	61
SMILES	T cruzi inh	Hep lipid drop	MPTP block	DTT redox prof	Lmaj promast
O=C(C1=C(O)C(=O)N(CCCn2ccnc2)C1c1cccc(Br)c1)c1ccco1 (configuration not stated)	n	n	n	x	x
Cc1cc(N2CCN(C)CC2)nc2ccc(NC(=S)NCc3cccs3)cc12	n	n	n	n	99
COc1ccccc1N1CCN(C/C=C/c2ccc(N(C)C)cc2)CC1	55	x	x	n	n
CCN(CC)c1ccc(C(=S)NCc2ccccc2)cc1	n	n	n	n	n
C/C(Cl)=C/Cc1c(C)[nH]c2ccc(C)cc2c1=O	71	x	n	n	n
CCC(C)C(NC(=O)c1ccccc1NC(=O)c1ccc(OC)cc1)C(=O)NCCCn1ccnc1 (configuration not stated)	n	n	n	x	x
